# Measured values: PubChem BioAssay AID720508 (The Scripps Research Institute Molecular Screening Center, 2013)
# About 500 (0.14%) of roughly 370,000 compounds were called active. This is one part of a sample in which actives are shown more often than they occur.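 The calls were made as follows: active = inhibition above the mean of compounds falling within the control limits plus 3 SD of them (cut at about 14% in these data); inactive = the rest.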
# Molecular target: Fibrinogen beta chain (Homo sapiens) (UniProt P02675)
# Assay: small molecules displacing Tn7 from DD(E) complex – biochemical, fluorescence polarization, human fibrin, Tn7 probe, primary screen (AID 720508);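 also: 0% = plate median of compound wells and 100% = 10 µM Aha-Tn7 peptide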
# Settings: FP displacement of FITC-Tn7 peptide from fibrin DD(E); at 8.3 µM; active compounds read high; 0% = median of compound wells per plate
# Outline: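 System: human fibrin DD(E); quantity: Fibrin-DD(E) at 2 µM final; also added: fluorescent Tn7 probe at 0.1 µM; compound dosing: single nominal test concentration of 8.3 µM per compound; schedule: 10 min preincubation, 3 h with tracer, room temperature; detection: fluorescence polarization of the labelled Tn7 tracer; repeats: one replicate per compound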
# Sequence of Fibrinogen beta chain (Homo sapiens) (P02675 whole entry, looked up): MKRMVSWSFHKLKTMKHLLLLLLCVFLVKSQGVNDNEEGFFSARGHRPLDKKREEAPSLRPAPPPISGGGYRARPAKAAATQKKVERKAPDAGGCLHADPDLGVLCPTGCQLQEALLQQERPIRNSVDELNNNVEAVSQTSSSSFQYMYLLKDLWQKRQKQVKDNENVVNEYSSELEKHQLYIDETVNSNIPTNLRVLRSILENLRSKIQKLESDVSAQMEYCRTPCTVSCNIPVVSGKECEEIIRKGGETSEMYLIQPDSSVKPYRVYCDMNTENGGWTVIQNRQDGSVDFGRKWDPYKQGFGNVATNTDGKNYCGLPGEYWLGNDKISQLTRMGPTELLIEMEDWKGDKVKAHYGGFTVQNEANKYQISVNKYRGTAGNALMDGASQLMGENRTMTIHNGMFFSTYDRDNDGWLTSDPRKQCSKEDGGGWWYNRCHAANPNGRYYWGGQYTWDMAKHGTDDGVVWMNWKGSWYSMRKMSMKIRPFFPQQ
row,Structure (SMILES),inhibition
1,C=CCOc1cccc(C2C(C(=O)c3ccc(C)o3)=C(O)C(=O)N2CCN2CCOCC2)c1 (stereo unspecified),0.33% (inactive)
2,CCC(C)N1CC(=O)N2Cc3[nH]c4ccccc4c3C[C@H]2C1=O (stereo partly specified),-0.72% (inactive)
3,O=C(N=C1SC2CS(=O)(=O)CC2N1Cc1ccccc1)c1ccccc1 (stereo unspecified),8.78% (inactive)
4,Cc1ccc(S(=O)(=O)CC(=O)Nc2sc(C)c(C)c2C(N)=O)cc1,-0.13% (inactive)
5,O=C(COC(=O)CNS(=O)(=O)c1ccccc1)NC12CC3CC(CC(C3)C1)C2,2.98% (inactive)
6,CC1CC1C(=O)OCC(=O)c1c(N)n(C)c(=O)n(C)c1=O (stereo unspecified),-2.99% (inactive)
7,O=C(COC(=O)c1ccc(O)cc1)Nc1nccs1,6.41% (inactive)
8,CCC(C(=O)OC)n1cnc2c(oc3ccccc32)c1=O (stereo unspecified),6.68% (inactive)
9,O=C(CSc1nnc(-c2ccccn2)n1-c1ccc(Cl)cc1)Nc1ccccc1-c1ccccc1,14% (active)
10,C[N+]1(CCNC(=O)/C=N/O)CCCCC1,1.46% (inactive)
11,Cc1ccc(OCc2nc(C#N)c(N3CCCC3)o2)cc1,0.61% (inactive)
12,COC(=O)[C@]12CCCCC=C1N(Cc1ccc(Cl)cc1Cl)C(=O)[C@H](CC(=O)NCc1cccc3ccccc13)C2,-3.23% (inactive)
13,CCO/N=C(/C)c1c(O)cc(-c2ccccc2)n(-c2ccccc2)c1=O,0.3% (inactive)
14,Cc1nnc(SCC(=O)Nc2ncc3c(n2)CC(C)(C)CC3=O)s1,3.19% (inactive)
15,COc1cc(C(=S)N2CCOCC2)ccc1O,14.7% (active)
16,COc1ccccc1-c1sc2ccccc2c1C#CC1(O)CCCCC1,1.77% (inactive)
17,CC12CCC(C(=O)N(CCC#N)CCC#N)(CC1=O)C2(C)C (stereo unspecified),1.78% (inactive)
18,N#Cc1nc(Cc2cccc3ccccc23)oc1NCc1ccc2c(c1)OCO2,4.95% (inactive)
19,COCCNC(=O)CSc1nc2c(n1-c1ccccc1)CCCC2,-3.74% (inactive)
20,CN(C(=O)C1CCN(c2ncnc3c2nc2n3CCCCC2)CC1)C1CCCCC1,-2.26% (inactive)
21,CCC(C)[C@H](NC(=O)N1c2ccccc2NC(=O)[C@@H]1C(C)C)C(=O)N[C@@H](Cc1ccccc1)C(=O)O (stereo partly specified),-4.14% (inactive)
22,Cc1nn(C)c(C)c1S(=O)(=O)N1CCc2ccccc21,-4.06% (inactive)
23,N#CCCN1CCN(S(=O)(=O)c2ccc(S(=O)(=O)N3CCCC3)cc2)CC1,3.06% (inactive)

row,Structure (SMILES),inhibition
1,O=[N+]([O-])/C=C/c1ccc2c(ccn2Cc2ccccc2)c1,0.19% (inactive)
2,COCCn1c(N)c(NCc2ccccc2)c(=O)[nH]c1=O,8.37% (inactive)
3,Cc1cccc(NC(=O)c2ccc(S(=O)(=O)N(C)CC3CCCO3)cc2)c1C (stereo unspecified),-10% (inactive)
4,Nc1ccc2nc3c(=O)[nH]c(=S)[nH]c3nc2c1,7.86% (inactive)
5,CCC1CCCCN1C(=S)Nc1ccc(SC(F)F)cc1 (stereo unspecified),5.34% (inactive)
6,Cc1cc(C(=O)COc2ccc(Br)cc2F)c(C)n1C1CC1,1.64% (inactive)
7,CN(C)CCNC(=O)C(C(=O)c1ccccc1)n1ccccc1=O (stereo unspecified),8.86% (inactive)
8,COc1cccc(N2CC(NS(=O)(=O)c3cccs3)CC2=O)c1 (stereo unspecified),15.4% (active)
9,CC1(C)CC(=O)c2sc(N)nc2C1,-0.75% (inactive)
10,Cc1cccc(C)c1Nc1c(-c2ccccc2O)nc2ncccn12,2.35% (inactive)
11,CC(C)C[C@H]1CNC(=S)N1C[C@H]1CCCN1C[C@H](Cc1ccc(O)cc1)N1C[C@H](Cc2ccc(O)cc2)N(CC2CCCCC2)C1=S,-3.09% (inactive)
12,C=CCn1c(COc2ccc(F)cc2)nnc1SCC(=O)Nc1cccc(S(N)(=O)=O)c1,2.08% (inactive)
13,O=C(CSc1nncn1-c1cccnc1)N1CCOCC1,-3.73% (inactive)
14,CC(C)CCN1CCN=C1N(C)C,-8.21% (inactive)
15,CC(C)NC(=O)C1(C)CCCCN1Cc1cccc(C(F)(F)F)c1 (stereo unspecified),1.37% (inactive)
16,CCCC(=O)N1CCC(CCC(=O)NC2CC2)CC1,-7.44% (inactive)
17,C#CCNc1ccc(C(=O)OCC)cc1,26.2% (active)
18,CC(C)CC(=O)c1c[nH]c(C(=O)NCc2ccccc2)c1,-1.06% (inactive)
19,COC(=O)[C@]12CCCCC=C1N(Cc1ccco1)C(=O)[C@H](CC(=O)NCC1CCCCC1)C2,6.36% (inactive)
20,CCO[C@H]1OC(C(=O)N2CCN(Cc3ccccc3)CC2)=C[C@@H](c2cn(C(C)=O)c3ccccc23)[C@@H]1CCCO,7% (inactive)
21,COc1ccc(-n2c(SCC(=O)Nc3ccccc3-c3ccccc3)nnc2-c2cccnc2)cc1,6.88% (inactive)
22,C=CCOc1c2ccc(C(=O)N(CC)c3ccc(OC)cc3)cc2nn1C,1.93% (inactive)
23,COc1ccc(-n2c(SCC(=O)Nc3sc4c(c3C#N)CCCC4)nnc2-c2ccc(O)cc2)cc1,-4.29% (inactive)

row,Structure (SMILES),inhibition
1,NC(=O)c1ccc(N2CCCC2)nc1,2.52% (inactive)
2,CN1C(=O)c2cccc3c(N)ccc(c23)C1=O,24.4% (active)
3,COC(=O)c1sccc1NC(=O)CSc1ccccc1NS(=O)(=O)c1cc(Cl)ccc1Cl,0.88% (inactive)
4,O=C(COC(=O)c1ccc(N2CCCC2=O)cc1)c1ccc(OC(F)F)cc1,-9.52% (inactive)
5,COc1cc(OC)c(C(=S)N2CCCC2)cc1OC,2.99% (inactive)
6,CC(Oc1ccccc1)C(=O)Nc1oc(-c2ccco2)c(-c2ccco2)c1C#N (stereo unspecified),2.07% (inactive)
7,COc1ccc(C(=O)OCC(=O)NCC2CCCO2)cc1[N+](=O)[O-] (stereo unspecified),2.02% (inactive)
8,COC(=O)CNC(=O)C(CCSC)NC(C)=O (stereo unspecified),3.11% (inactive)
9,Cc1ccc(S(=O)(=O)N2CCC(C(=O)NCCC3=CCCCC3)CC2)cc1C,0.25% (inactive)
10,O=C(COC(=O)c1cc([N+](=O)[O-])ccc1NCc1ccccc1)NC1CCCCC1,-0.23% (inactive)
11,CC(C)(C)c1cc(CN2CCN(CCC#N)CC2)cc(C(C)(C)C)c1O,13.8% (active)
12,COc1ccc(NC(=O)CN(C)C(=O)c2cccc(S(=O)(=O)N3CCN(c4ccccc4)CC3)c2)cc1,-8.03% (inactive)
13,CN1CCc2ccccc2C1Cc1ccccc1NC(=O)c1sc2ccccc2c1Cl (stereo unspecified),-2.71% (inactive)
14,Cc1nn(C(C)(C)C)c(OC(=O)CC(C)C)c1S(=O)(=O)c1ccccc1,1.04% (inactive)
15,CCc1nn(-c2cc(Oc3cccc4ccccc34)nc(-c3ccccc3)n2)c(N)c1C#N,4.4% (inactive)
16,NNC(=O)CNC(c1ccccc1)c1cc(Cl)ccc1NC(=O)c1ccccc1 (stereo unspecified),2.82% (inactive)
17,Clc1ccc(CN2CCCCCC2)cc1Cl,1.42% (inactive)
18,CCOC(=O)N1CCC(=NNC(N)=O)CC1,0.3% (inactive)
19,Cn1c(=O)cc(OCCCC(=O)N2CCN(c3ccccn3)CC2)c2ccccc21,2.1% (inactive)
20,N#Cc1cccc(CN2CCC(=O)N(CCO)CC2)c1,7.16% (inactive)
21,COc1cc2nc(CN(C)Cc3ccc(F)cc3)[nH]c(=O)c2cc1OC,-5.44% (inactive)
22,Cc1cc2occ(CC(=O)NNC(=O)c3ccccc3F)c2cc1C,-1.71% (inactive)
23,CCC(=O)N1CCN=C1SCc1ccc(F)cc1,1.78% (inactive)

row,Structure (SMILES),inhibition
1,Cc1cc(=O)[nH]c2nnnn12,-1.23% (inactive)
2,CCC(c1ccc(NC(=O)OC(C)(C)C)cc1)c1cc(OC)cc(OC)c1 (stereo unspecified),-0.44% (inactive)
3,O=C(c1c(Cl)cccc1Cl)N1CCN(c2cccc3[nH]ccc23)CC1,2.06% (inactive)
4,Cc1nnc2n1N=C(c1ccc3c(c1)NC(=O)CO3)CS2,15.4% (active)
5,O=C(NCc1ccc(F)cc1F)[C@@H]1CCCN1C(=O)[C@@H]1CCCN1C(=O)c1cccc(Cl)c1,-9.38% (inactive)
6,COc1ccc(S(=O)(=O)N(C)CC(=O)N2CCCC2)cc1Cl,-5.85% (inactive)
7,Cc1ccc(C)c(NS(=O)(=O)c2c(C)[nH]c(C)c2C(=O)N2CCCCC2)c1,-9.23% (inactive)
8,Cc1cc2nc3c(=O)[nH]c(=O)nc-3n(C[C@H](O)[C@H](O)[C@H](O)CO)c2cc1C,24.1% (active)
9,COc1ccc(/C=C2\CCCC3C2=NN(C(=O)c2scnc2C)C3c2ccc(OC)cc2)cc1 (stereo unspecified),2.65% (inactive)
10,CCCC1CCC2(CCCN2CCOC(=O)NCc2ccccc2)CC1 (stereo unspecified),2.73% (inactive)
11,CSCC[C@H](NC(=O)NCc1cccs1)C(=O)O,1.72% (inactive)
12,CN1c2ccc(C=O)c3c(C=O)ccc(c23)N(C)C1(C)C,16.9% (active)
13,c1cc(-c2nn[nH]n2)ccc1CN1CCCCC1,14.4% (active)
14,COc1ccc(S(=O)(=O)N2CCOCC2)cc1NC(=O)CSc1nnc(NC2CC2)s1,-0.34% (inactive)
15,COc1ccccc1/C=C/C(=O)OCC(=O)NC1CCCCCC1,8.08% (inactive)
16,CN(C)S(=O)(=O)c1ccc(N/C=C(\[N+](=O)[O-])S(=O)(=O)c2ccccc2)cc1,-0.82% (inactive)
17,CN(Cc1ccccc1)CC(O)COc1ccc(CNCc2cc3ccccc3s2)cc1 (stereo unspecified),5.14% (inactive)
18,O=C(Nc1ccon1)c1sc2ccccc2c1Cl,15.2% (active)
19,COc1cc(C(=O)NN(CCC#N)C2=NS(=O)(=O)c3ccccc32)cc(OC)c1OC,-4.12% (inactive)
20,COc1ccc(N=C2C=CC(=O)O2)cc1,-2.28% (inactive)
21,Cc1ccc(NS(=O)(=O)c2ccc3c(c2)NC(=O)CO3)cc1,2.86% (inactive)
22,Cc1cc(C)c2nc3nc(C)cc(C)c3c(N)c2c1,3.42% (inactive)
